From ChEMBL document CHEMBL1212891, “Effect of [6]-shogaol on cytosolic Ca2+ levels and proliferation in human oral cancer cells (OC2)” (J Nat Prod, 2010)
Calls of active or inactive are those of the source. The calls are words filed in the database; no cut-off is given here.

Key:
OC2 [1] = test: Activation of phospholipase A2/C in human OC2 cells assessed as increase in intracellular calcium level at 1 uM; type: cell-based
Outline: (§1)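 OC2 cells trypsinized (10^6/mL), recovered 1 h in culture medium, loaded with 2 µM fura-2/AM for 30 min at 25 °C, washed and resuspended in Ca2+-containing buffer pH 7.4 (NaCl 140, KCl 5, MgCl2 1, CaCl2 2, HEPES 5, glucose 5 mM). 0.5 million cells/mL stirred at 25 °C. Ratio of 340/380 nm excitation read at 510 nm emission every 1 s. Calibrated with Triton X-100 and EGTA, Kd 155 nM.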

[2] = (§2) Cytotoxicity in human OC2 cells assessed as decrease in cell viability after 24 hrs by crystal violate assay; type: functional, cell-based; conditions: OC2, 24 h
Outline: (§3)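 OC2 cells in RPMI with 10% heat-inactivated FCS at 37 °C, 5% CO2. Plated at 1 × 10^4 per well and grown overnight. At about 70% confluence, medium replaced with compound at 0-100 µM from a DMSO stock (final DMSO <0.5%, DMSO as control) for 24 h. Cell number by crystal violet elution, expressed as percent of control. n=5.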

OC2 [3] = test: Activation of phospholipase A2/C in human OC2 cells assessed as increase in intracellular calcium level at 100 uM; type: cell-based; outline: as §1
OC2 [4] = test: Activation of phospholipase A2/C in human OC2 cells assessed as increase in intracellular calcium level at 100 uM in presence of protein kinase C activator PMA
OC2 [5] = test: Activation of phospholipase A2/C in human OC2 cells assessed as increase in intracellular calcium level at 0.1 uM; type: cell-based; outline: as §1
OC2 [6] = test: Activation of calcium channel in human OC2 cells assessed as increase in intracellular calcium […] in presence of La3+; type: cell-based; outline: as §1
OC2 [7] = test: Activation of phospholipase A2/C in human OC2 cells assessed as increase in intracellular calcium level at 100 uM pretreated with phospholipase C inhibitor […] and ATP; type: cell-based
OC2 [8] = test: Activation of phospholipase A2/C in human OC2 cells assessed as increase in intracellular calcium level at 100 uM in presence of thapsigargin; type: cell-based
OC2 [9] = test: Activation of phospholipase A2/C in human OC2 cells assessed as increase in intracellular calcium level in presence of phospholipase-A2 inhibitor aristolochc acid; type: cell-based; outline: as §1
OC2 [10] = test: Activation of phospholipase A2/C in human OC2 cells assessed as increase in intracellular calcium level at 100 uM in presence of PKC inhibitor GF109203X; type: cell-based; outline: as §1
OC2 [11] = test: Activation of phospholipase A2/C in human OC2 cells assessed as increase in intracellular calcium level at 100 uM in presence of PKA inhibitor H89; type: cell-based; outline: as §1
OC2 [12] = test: Activation of phospholipase A2/C in human OC2 cells assessed as decrease in intracellular calcium release at 100 uM in presence of Calcium entry blocker La3+; type: cell-based; outline: as §1
OC2 [13] = test: as §2; type: functional, cell-based; outline: as §3

For COC(=O)C1=C(C)NC(C)=C(C(=O)OC)C1c1ccccc1[N+](=O)[O-], the Activity (OC2 [1]) was “inactive”.

In the case of CCCCC[C@H](O)CC(=O)CCc1ccc(O)c(OC)c1 [GINGEROL], the IC50 [2] is reported as 74.2 µM.

For CCCCC/C=C/C(=O)CCc1ccc(O)c(OC)c1 [SHOGAOL], the Activity (OC2 [3]) was 68%, the Activity (OC2 [4]) was “Active” and the Activity (OC2 [5]) was “inactive”. The Activity (OC2 [6]) was “inactive”, the Activity (OC2 [7]) was “inactive” and the Activity (OC2 [8]) was “inactive”. For the same compound, the Activity (OC2 [9]) was “inactive”, the Activity (OC2 [10]) was “Active” and the Activity (OC2 [11]) was “Active”. For the same compound, the Activity (OC2 [12]) was “inactive”, the Activity (OC2 [13]) was “Dose-dependent effect” and the IC50 [2] was 15.6 µM.

With COc1ccc(CCN(C)CCCC(C#N)(c2ccc(OC)c(OC)c2)C(C)C)cc1OC (configuration not stated) the Activity (OC2 [1]) was “inactive”.

For COc1ccc([C@@H]2Sc3ccccc3N(CCN(C)C)C(=O)[C@@H]2OC(C)=O)cc1, the Activity (OC2 [1]) was “inactive”.

With COC(=O)C1=C(C)NC(C)=C(C(=O)OCCN(C)Cc2ccccc2)C1c1cccc([N+](=O)[O-])c1 (configuration not stated) the Activity (OC2 [1]) was “inactive”.
